Data from ChEMBL document CHEMBL2311491, “Development of new cyclic plasmin inhibitors with excellent potency and selectivity” (J Med Chem, 2013).
Blank lines part the entries; values can stand above or below the compound they belong to.

How the values were obtained:
Coagulation factor XII = Coagulation factor XII (Homo sapiens, UniProt P00748); assay: Inhibition of human FXIIa
[1] = target: Urokinase-type plasminogen activator (Homo sapiens, UniProt P00749); assay: Inhibition of human uPA
[2] = target: Tissue-type plasminogen activator (Homo sapiens, UniProt P00750); assay: Inhibition of human tPA
Plasma [3] = assay: Anticoagulant activity in human plasma assessed as concentration required to thrombin time; type: functional
In short: (§1)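 Clotting time measured in human plasma spiked with inhibitor. Value reported as EC200, the concentration that doubles the clotting time.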

Rattus norvegicus = species: Rattus norvegicus; assay: Displacement of [3H]batrachotoxinin from wistar rat Na channel at 10 uM
In short: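 Single-point radioligand binding screen at 10 μM test compound, run by a contract lab under its own protocol. Read-out is percent binding, where negative values mean no binding.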

[4] = target: Cytochrome P450 2C19 (Homo sapiens) (UniProt P33261); assay: Inhibition of human recombinant CYP2C19 expressed in Trichoplusia ni BTI-TN-5B1-4 cells preincubated for 15 mins measured after 30 mins by spectrofluorimetry
[5] = target: Complement C1r subcomponent (Homo sapiens, UniProt P00736); assay: Inhibition of human C1r
Coagulation factor IX = Coagulation factor IX (Homo sapiens, UniProt P00740); assay: Inhibition of human FIXa
Serine protease 1 = Serine protease 1 (Homo sapiens, UniProt P07477); assay: Inhibition of human trypsin
[6] = target: Complement C1s subcomponent (Homo sapiens, UniProt P09871); assay: Inhibition of human C1s
[7] = Thermodynamic solubility of the compound in 0.9% saline; type: physicochemical; conditions: read-out: Therm_solubility
Prothrombin = Prothrombin (Homo sapiens, UniProt P00734); assay: Inhibition of human thrombin using CH3SO2-D-Cha-Gly-Arg-pNA as substrate after 5 to 10 mins by micro plate reader analysis
[8] = target: L-type Ca channel, dihydropyridine site (Rattus norvegicus, UniProt P22002+P27732+Q02485); assay: Displacement of [3H]nitrendipine from wistar rat Ca channel L-type dihydropyridine receptor at 10 uM; conditions: probe [3H]nitrendipine
In short: (§2)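 Radioligand binding to the ion channel with test compound at 10 μM. Result expressed as % binding; negative values are read as no binding. Assays run by a contract laboratory.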

hERG (KCNH2) = hERG (KCNH2) (Homo sapiens, UniProt Q12809); assay: Displacement of [3H]astemizole from human ERG channel at 10 uM; conditions: probe [3H]astemizole; in short: as §2
[9] = target: L-type Ca channel, phenylalkylamine site (Rattus norvegicus, UniProt P22002+P27732+Q02485); assay: Displacement of [3H](-)-desmethoxyverapamil from wistar rat Ca channel L-type phenylalkylamine receptor at 10 uM; conditions: probe [3H](-)-desmethoxyverapamil; in short: as §2
Plasma [10] = assay: Anticoagulant activity in human plasma assessed as concentration required to prothrombin time; type: functional; in short: as §1
Plasma [11] = assay: Anticoagulant activity in human plasma assessed as concentration required to activated partial thromboplastin time; type: functional; in short: as §1
Trypsin = Trypsin (Sus scrofa, UniProt P00761); assay: Inhibition of pig trypsin using CH3SO2-D-Cha-Gly-Arg-pNA as substrate after 5 to 10 mins by micro plate reader analysis
[12] = target: Cytochrome P450 1A2 (Homo sapiens) (UniProt P05177); assay: Inhibition of human recombinant CYP1A2 expressed in Trichoplusia ni BTI-TN-5B1-4 cells preincubated for 15 mins measured after 45 mins by spectrofluorimetry
[13] = target: L-type Ca channel, benzothiazepine site (Rattus norvegicus, UniProt P22002+P27732+Q02485); assay: Displacement of [3H]diltiazem from wistar rat Ca channel L-type benzothiazepine receptor at 10 uM; conditions: probe [3H]diltiazem; in short: as §2
Cytochrome P450 2C9 = Cytochrome P450 2C9 (Homo sapiens, UniProt P11712); assay: Inhibition of human recombinant CYP2C9 expressed in Trichoplusia ni BTI-TN-5B1-4 cells preincubated for 15 mins measured after 45 mins by spectrofluorimetry; type: ADME, cell-based
[14] = Metabolic stability in human liver microsomes assessed as degradation after 60 mins; type: ADME, Microsome; conditions: read-out: Drug degradation
[15] = target: Vitamin K-dependent protein C (Homo sapiens, UniProt P04070); assay: Inhibition of human activated protein C using H-D-Lys(Cbz)-Pro-Arg-pNA as substrate after 5 to 10 mins by micro plate reader analysis
Cytochrome P450 3A4 = Cytochrome P450 3A4 (Homo sapiens, UniProt P08684); assay: Inhibition of human recombinant CYP3A4 expressed in Trichoplusia ni BTI-TN-5B1-4 cells preincubated for 15 mins measured after 30 mins by spectrofluorimetry; type: ADME, cell-based
Plasma kallikrein = Plasma kallikrein (Homo sapiens, UniProt P03952); assay: Inhibition of human plasma kallikrein using H-D-Pro-Phe-Arg-pNA as substrate after 5 to 10 mins by micro plate reader analysis
Coagulation factor XI = Coagulation factor XI (Homo sapiens, UniProt P03951); assay: Inhibition of human FXIa
Cytochrome P450 2D6 = Cytochrome P450 2D6 (Homo sapiens, UniProt P10635); assay: Inhibition of human recombinant CYP2D6 expressed in Trichoplusia ni BTI-TN-5B1-4 cells preincubated for 15 mins measured after 45 mins by spectrofluorimetry; type: ADME, cell-based
Plasma [16] = assay: Anticoagulant activity in human plasma assessed as tPA-induced fibrinolysis; type: functional; conditions: in the assay text read “Antifibrinolytic activity” for “Anticoagulant activity”
In short: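 tPA-induced fibrinolysis in human plasma. Value reported as EC200, the inhibitor concentration that doubles the clot-to-lysis time.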

Plasminogen = Plasminogen (Homo sapiens, UniProt P00747); assay: Inhibition of human plasmin protease domain using Tos-Gly-Pro-Lys-pNA as substrate by micro plate reader analysis
Coagulation factor X = Coagulation factor X (Homo sapiens, UniProt P00742); assay: Inhibition of human factor Xa using CH3OCO-D-Cha-Gly-Arg-pNA as substrate after 5 to 10 mins by micro plate reader analysis
[17] = Fraction unbound in human plasma; type: ADME, cell-free
Kallikrein-1 = Kallikrein-1 (Homo sapiens, UniProt P06870); assay: Inhibition of urinary kallikrein (unknown origin)

Chain of Trypsin (P00761 whole entry): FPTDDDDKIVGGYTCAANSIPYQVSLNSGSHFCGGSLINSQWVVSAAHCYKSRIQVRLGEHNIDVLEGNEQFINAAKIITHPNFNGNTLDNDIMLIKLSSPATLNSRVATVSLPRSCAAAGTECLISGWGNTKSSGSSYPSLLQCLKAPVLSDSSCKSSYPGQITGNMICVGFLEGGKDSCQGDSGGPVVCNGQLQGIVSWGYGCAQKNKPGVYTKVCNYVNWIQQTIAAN
Chain of Coagulation factor X (P00742 41-179 limits assumed): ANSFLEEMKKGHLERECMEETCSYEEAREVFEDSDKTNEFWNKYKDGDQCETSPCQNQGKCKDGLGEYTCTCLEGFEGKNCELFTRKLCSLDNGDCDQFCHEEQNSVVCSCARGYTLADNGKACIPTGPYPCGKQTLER
Chain of Coagulation factor X (P00742 235-488 limits assumed): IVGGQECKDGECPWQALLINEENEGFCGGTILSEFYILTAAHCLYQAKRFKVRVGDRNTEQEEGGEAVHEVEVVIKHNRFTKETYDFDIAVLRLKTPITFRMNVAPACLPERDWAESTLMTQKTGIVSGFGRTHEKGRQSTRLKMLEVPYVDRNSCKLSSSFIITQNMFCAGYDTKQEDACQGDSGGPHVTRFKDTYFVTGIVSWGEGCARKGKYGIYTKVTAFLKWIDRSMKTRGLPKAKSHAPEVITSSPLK
Chain of Vitamin K-dependent protein C (P04070 43-197 limits assumed): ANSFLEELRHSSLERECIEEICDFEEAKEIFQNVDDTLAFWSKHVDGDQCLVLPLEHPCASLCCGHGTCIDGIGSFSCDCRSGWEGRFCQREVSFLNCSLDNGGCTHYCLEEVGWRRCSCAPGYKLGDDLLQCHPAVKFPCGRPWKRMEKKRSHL
Chain of Vitamin K-dependent protein C (P04070 212-461 limits assumed): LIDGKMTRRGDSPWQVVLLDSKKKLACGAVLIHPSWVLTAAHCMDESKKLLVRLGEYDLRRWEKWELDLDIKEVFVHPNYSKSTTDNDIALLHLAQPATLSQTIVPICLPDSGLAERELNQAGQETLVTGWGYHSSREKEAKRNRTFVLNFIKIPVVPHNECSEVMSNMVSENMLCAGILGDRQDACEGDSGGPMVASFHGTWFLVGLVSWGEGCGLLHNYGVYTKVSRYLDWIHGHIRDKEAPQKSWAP
Chain of Plasma kallikrein (P03952 20-390 limits assumed): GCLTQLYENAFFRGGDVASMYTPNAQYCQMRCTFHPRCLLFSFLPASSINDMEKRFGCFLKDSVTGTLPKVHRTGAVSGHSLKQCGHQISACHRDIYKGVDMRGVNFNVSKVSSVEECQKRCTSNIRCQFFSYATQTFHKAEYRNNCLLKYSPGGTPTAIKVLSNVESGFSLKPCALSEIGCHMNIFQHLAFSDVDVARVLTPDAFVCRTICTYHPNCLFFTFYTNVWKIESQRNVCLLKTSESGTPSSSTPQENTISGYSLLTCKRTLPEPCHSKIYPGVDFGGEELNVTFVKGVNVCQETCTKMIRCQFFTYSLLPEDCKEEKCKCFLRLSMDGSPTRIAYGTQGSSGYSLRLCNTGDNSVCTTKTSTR
Chain of Plasma kallikrein (P03952 391-638 limits assumed): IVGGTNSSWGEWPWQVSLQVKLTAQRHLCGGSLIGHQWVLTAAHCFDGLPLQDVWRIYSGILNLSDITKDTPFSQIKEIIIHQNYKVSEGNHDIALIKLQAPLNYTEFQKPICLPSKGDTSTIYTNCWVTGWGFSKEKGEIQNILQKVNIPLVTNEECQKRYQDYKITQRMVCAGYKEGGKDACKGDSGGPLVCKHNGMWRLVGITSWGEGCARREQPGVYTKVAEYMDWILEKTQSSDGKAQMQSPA
Chain of Plasminogen (P00747 97-580 limits assumed): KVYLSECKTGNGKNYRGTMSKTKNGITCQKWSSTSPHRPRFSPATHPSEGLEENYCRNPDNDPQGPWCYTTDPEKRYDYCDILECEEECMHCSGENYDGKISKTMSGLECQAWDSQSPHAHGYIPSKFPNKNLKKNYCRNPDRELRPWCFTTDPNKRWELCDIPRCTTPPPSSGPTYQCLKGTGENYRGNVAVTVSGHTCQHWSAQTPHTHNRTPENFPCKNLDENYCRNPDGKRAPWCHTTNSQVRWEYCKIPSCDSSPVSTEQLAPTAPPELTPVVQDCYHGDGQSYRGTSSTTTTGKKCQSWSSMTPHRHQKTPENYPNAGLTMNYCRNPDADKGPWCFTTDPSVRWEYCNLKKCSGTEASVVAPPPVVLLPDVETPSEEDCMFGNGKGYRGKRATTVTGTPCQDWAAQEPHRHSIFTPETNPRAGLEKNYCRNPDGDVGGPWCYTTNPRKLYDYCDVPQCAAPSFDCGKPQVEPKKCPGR
Chain of Plasminogen (P00747 581-810 limits assumed): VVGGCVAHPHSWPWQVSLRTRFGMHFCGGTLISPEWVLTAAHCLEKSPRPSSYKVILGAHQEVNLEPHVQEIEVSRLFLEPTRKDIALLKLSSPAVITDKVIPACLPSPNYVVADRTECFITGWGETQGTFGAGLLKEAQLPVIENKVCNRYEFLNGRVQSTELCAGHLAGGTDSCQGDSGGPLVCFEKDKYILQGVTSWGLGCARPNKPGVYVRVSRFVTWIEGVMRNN
Chain of Cytochrome P450 2D6 (P10635 whole entry): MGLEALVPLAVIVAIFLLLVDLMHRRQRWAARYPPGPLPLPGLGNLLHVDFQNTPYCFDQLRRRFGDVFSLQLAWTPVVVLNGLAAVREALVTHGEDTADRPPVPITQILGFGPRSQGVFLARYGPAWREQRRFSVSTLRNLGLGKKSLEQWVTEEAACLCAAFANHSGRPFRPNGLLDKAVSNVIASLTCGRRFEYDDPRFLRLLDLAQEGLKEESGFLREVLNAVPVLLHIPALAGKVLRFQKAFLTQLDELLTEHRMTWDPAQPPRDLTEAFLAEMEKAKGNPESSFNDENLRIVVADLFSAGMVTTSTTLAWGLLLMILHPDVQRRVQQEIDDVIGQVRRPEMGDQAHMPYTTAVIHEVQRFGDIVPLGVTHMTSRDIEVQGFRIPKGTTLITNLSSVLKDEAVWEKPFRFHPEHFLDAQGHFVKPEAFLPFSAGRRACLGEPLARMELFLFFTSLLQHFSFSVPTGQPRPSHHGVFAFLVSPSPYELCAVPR
Chain of Cytochrome P450 3A4 (P08684 whole entry): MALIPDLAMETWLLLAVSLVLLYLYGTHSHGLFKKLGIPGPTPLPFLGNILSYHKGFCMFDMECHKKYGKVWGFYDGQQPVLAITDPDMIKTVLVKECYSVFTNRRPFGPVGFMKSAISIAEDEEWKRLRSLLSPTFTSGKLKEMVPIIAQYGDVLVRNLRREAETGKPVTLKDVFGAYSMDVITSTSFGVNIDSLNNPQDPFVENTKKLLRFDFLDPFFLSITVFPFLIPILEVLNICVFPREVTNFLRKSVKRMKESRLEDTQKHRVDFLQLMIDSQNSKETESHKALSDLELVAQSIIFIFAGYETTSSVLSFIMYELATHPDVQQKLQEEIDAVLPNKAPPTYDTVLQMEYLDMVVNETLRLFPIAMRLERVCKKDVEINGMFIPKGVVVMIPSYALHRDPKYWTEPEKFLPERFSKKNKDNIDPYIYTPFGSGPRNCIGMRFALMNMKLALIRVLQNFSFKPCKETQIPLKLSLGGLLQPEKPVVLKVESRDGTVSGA
Chain of Cytochrome P450 2C19 (Homo sapiens) (P33261 whole entry, looked up): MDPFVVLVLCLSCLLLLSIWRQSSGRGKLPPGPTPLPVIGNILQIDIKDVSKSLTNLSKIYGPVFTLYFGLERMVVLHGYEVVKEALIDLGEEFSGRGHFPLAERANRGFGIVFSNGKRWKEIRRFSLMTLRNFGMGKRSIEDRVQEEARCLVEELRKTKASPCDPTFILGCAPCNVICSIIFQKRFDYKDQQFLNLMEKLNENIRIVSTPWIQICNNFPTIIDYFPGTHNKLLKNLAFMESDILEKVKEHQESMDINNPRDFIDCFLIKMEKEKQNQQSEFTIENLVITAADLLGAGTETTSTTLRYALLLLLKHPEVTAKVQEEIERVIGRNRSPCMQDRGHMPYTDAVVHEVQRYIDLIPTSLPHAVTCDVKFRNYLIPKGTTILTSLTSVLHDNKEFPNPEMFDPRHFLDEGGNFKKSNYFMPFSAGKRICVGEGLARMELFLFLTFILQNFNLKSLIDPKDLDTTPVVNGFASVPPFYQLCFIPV
Chain of Coagulation factor XII (P00748 20-372 limits assumed): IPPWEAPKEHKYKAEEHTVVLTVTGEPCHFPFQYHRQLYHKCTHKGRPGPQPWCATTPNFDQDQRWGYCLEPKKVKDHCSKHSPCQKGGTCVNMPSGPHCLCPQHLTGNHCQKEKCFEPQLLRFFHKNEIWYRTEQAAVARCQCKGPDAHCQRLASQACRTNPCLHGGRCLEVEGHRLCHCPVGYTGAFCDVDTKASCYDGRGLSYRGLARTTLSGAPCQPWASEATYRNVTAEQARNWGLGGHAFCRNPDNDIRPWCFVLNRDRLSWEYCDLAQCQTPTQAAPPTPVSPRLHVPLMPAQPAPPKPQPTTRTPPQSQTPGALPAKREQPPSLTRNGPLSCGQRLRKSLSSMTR
Chain of Coagulation factor XII (P00748 373-615 limits assumed): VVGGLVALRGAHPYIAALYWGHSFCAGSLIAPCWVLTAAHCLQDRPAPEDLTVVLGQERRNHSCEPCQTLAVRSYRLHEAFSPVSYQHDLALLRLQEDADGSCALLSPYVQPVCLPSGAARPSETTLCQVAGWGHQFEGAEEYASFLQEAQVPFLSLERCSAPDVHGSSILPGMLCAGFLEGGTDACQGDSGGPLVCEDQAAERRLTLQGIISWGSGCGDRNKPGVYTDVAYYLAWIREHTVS
Chain of Coagulation factor IX (P00740 47-191 limits assumed): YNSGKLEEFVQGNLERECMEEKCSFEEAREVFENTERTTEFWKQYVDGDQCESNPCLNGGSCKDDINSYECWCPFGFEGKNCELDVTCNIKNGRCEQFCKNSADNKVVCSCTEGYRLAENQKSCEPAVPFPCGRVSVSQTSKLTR
Chain of Coagulation factor IX (P00740 227-461 limits assumed): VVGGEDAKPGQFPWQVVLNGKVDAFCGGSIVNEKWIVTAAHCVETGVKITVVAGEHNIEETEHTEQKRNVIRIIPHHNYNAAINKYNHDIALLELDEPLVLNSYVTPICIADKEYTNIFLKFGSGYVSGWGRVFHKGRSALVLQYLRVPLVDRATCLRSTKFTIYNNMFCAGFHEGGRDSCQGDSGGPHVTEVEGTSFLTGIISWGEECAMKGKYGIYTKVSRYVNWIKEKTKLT

SMILES: N=C(N)c1ccc(CNC(=O)[C@@H]2Cc3ccc(cc3)NC(=O)CCN3CCN(CCC(=O)Nc4ccc(cc4)C[C@@H](NS(=O)(=O)Cc4ccccc4)C(=O)N2)CC3)cc1.O=C(O)C(F)(F)F
- Ki (Coagulation factor XII): > 20000 nM
- Ki [1]: 6500 nM
- Ki [2]: > 40000 nM
- EC200 (Plasma [3]): >100 µM
- inhibition (Rattus norvegicus): 27%
- IC50 [4]: > 100000 nM
- Ki [5]: > 35000 nM
- Ki (Coagulation factor IX): > 5000 nM
- Ki (Serine protease 1): 8.4 nM
- Ki [6]: > 35000 nM
- solubility thermodynamic [7]: > 2000 µg/mL
- Ki (Prothrombin): 26400 nM
- inhibition at 10 µM [8]: -5%
- inhibition at 10 µM (hERG (KCNH2)): 4%
- inhibition at 10 µM [9]: 3%
- EC200 (Plasma [10]): >100 µM
- EC200 (Plasma [11]): >100 µM
- Ki (Trypsin): 38.3 nM
- IC50 [12]: > 100000 nM
- inhibition at 10 µM [13]: -4%
- IC50 (Cytochrome P450 2C9): > 100000 nM
- metabolised at 1 h [14]: 2%
- Ki [15]: > 15000 nM
- IC50 (Cytochrome P450 3A4): > 10000 nM
- Ki (Plasma kallikrein): 1000 nM
- Ki (Coagulation factor XI): 3370 nM
- IC50 (Cytochrome P450 2D6): > 10000 nM
- EC200 (Plasma [16]): 180 nM
- Ki (Plasminogen): 0.2 nM
- Ki (Coagulation factor X): 25000 nM
- fraction unbound [17]: 0.67
- Ki (Kallikrein-1): 10000 nM

- Ki (Prothrombin): 2950 nM
- Ki (Trypsin): 126 nM
- Ki [15]: 1600 nM
- Ki (Plasma kallikrein): 116 nM
- Ki (Plasminogen): 1.71 nM
- Ki (Coagulation factor X): 3250 nM
SMILES: C[C@H]1CN2CC(=O)Nc3ccc(cc3)C[C@@H](C(=O)NCc3ccc(C(=N)N)cc3)NC(=O)[C@H](NS(=O)(=O)Cc3ccccc3)Cc3ccc(cc3)CNC(=O)CN1C[C@@H]2C

- Ki (Prothrombin): 604 nM
- Ki (Trypsin): 7.8 nM
- Ki [15]: 420 nM
- Ki (Plasma kallikrein): 118 nM
- Ki (Coagulation factor X): 415 nM
SMILES: N=C(N)c1ccc(CNC(=O)[C@@H]2Cc3ccc(cc3)NC(=O)CN3CCN(CC3)CC(=O)Nc3cccc(c3)C[C@@H](NS(=O)(=O)Cc3ccccc3)C(=O)N2)cc1

- Ki (Prothrombin): 8020 nM
- Ki (Trypsin): 19.4 nM
- Ki [15]: 4100 nM
- Ki (Plasma kallikrein): 12.9 nM
- Ki (Coagulation factor X): 1800 nM
SMILES: N=C(N)c1ccc(CNC(=O)[C@@H]2Cc3cccc(c3)NC(=O)CN3CCN(CC3)CC(=O)Nc3ccc(cc3)C[C@@H](NS(=O)(=O)Cc3ccccc3)C(=O)N2)cc1

- Ki (Prothrombin): 3250 nM
- Ki (Trypsin): 24.9 nM
- Ki [15]: 880 nM
- Ki (Plasma kallikrein): 24 nM
- Ki (Plasminogen): 5.1 nM
- Ki (Coagulation factor X): 237 nM
SMILES: N=C(N)c1ccc(CNC(=O)[C@@H]2Cc3cccc(c3)NC(=O)CCN3CCN(CCC(=O)Nc4ccc(cc4)C[C@@H](NS(=O)(=O)Cc4ccccc4)C(=O)N2)CC3)cc1

- Ki (Prothrombin): 11200 nM
- Ki (Trypsin): 10.2 nM
- Ki [15]: 7800 nM
- Ki (Plasma kallikrein): 422 nM
- Ki (Plasminogen): 1.32 nM
- Ki (Coagulation factor X): 8500 nM
SMILES: N=C(N)c1ccc(CNC(=O)[C@@H]2Cc3ccc(cc3)NC(=O)CCN3CCCN(CCC(=O)Nc4ccc(cc4)C[C@@H](NS(=O)(=O)Cc4ccccc4)C(=O)N2)CC3)cc1

- Ki (Prothrombin): 12100 nM
- Ki (Trypsin): 18.1 nM
- Ki [15]: > 20000 nM
- Ki (Plasma kallikrein): 500 nM
- Ki (Plasminogen): 1.15 nM
- Ki (Coagulation factor X): 14000 nM
SMILES: C[C@@H]1CN2CC(=O)Nc3ccc(cc3)C[C@@H](C(=O)NCc3ccc(C(=N)N)cc3)NC(=O)[C@H](NS(=O)(=O)Cc3ccccc3)Cc3ccc(cc3)NC(=O)CN1C[C@@H]2C
